The text below walks through data of paper PMC11310207 (Scientific Reports, 2024).

A word on the Ki: it is the dissociation constant of the complex between target and ligand, obtained from inhibition or displacement. What is called Kd is the free concentration of one partner at which half of the binding sites on the other are occupied at equilibrium, for simple one-to-one binding. A high value points to a looser complex.

In test [1] the target is T1, recombinant human Nln (Homo sapiens, UniProt Q9BYT8). The settings on record: read-out: Ki (published value); inhibition of Nln; cited from earlier work.
For test [2], the target named is T1, recombinant human Nln. As to the kind of experiment: Competition of Dyn A peptides with quenched fluorogenic Nln substrate. Type of test: biochemical. In outline: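 N-terminally 6xHis-tagged human Nln (Ser38–Pro704) was incubated in aCSF at 37 °C with 15 µM quenched substrate Mca-Pro-Leu-Gly-Pro-D-Lys(DNP)-OH, ± Dyn A peptide at 0.1–100 µM. Fluorescence was recorded continuously for 20 min under initial-velocity conditions (<10% substrate consumed). V0 was expressed as % of the no-peptide control and fitted to three-parameter log(inhibitor)–response to give IC50. Ki was calculated by Cheng–Prusoff (Km 8 µM). n=4, duplicates.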

In test [3] the target is rNln E475A (Rattus norvegicus, UniProt P42676, E498A). Type of test: binding. In outline: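 Rat Nln (Met37–Ser704, E475A) with a C-terminal 6xHis tag, expressed in E. coli BL21(DE3) and purified by Ni-affinity and SEC. FAM-labelled Dyn A peptides (FAM replacing Tyr1; 18 nM final) were mixed with 0–50 µM Nln in aCSF (0.2 µM ZnSO4, pH 7.2) plus 0.01% Triton X-100. Polarization was read at 25 °C (ex 485/em 535 nm). ΔmP versus no-Nln was fitted to one-site binding with ligand depletion for KD.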

Read-outs that look alike come from different tables or passages of the source. Ends that are not written are not given here. Peptide text beside a SMILES is read from it. * marks the point of attachment. 5FAM = O=C1OC2(c3ccc(O)cc3Oc3cc(O)ccc32)c2ccc(C(=O)*)cc21

T1 sequence (Q9BYT8 38-704): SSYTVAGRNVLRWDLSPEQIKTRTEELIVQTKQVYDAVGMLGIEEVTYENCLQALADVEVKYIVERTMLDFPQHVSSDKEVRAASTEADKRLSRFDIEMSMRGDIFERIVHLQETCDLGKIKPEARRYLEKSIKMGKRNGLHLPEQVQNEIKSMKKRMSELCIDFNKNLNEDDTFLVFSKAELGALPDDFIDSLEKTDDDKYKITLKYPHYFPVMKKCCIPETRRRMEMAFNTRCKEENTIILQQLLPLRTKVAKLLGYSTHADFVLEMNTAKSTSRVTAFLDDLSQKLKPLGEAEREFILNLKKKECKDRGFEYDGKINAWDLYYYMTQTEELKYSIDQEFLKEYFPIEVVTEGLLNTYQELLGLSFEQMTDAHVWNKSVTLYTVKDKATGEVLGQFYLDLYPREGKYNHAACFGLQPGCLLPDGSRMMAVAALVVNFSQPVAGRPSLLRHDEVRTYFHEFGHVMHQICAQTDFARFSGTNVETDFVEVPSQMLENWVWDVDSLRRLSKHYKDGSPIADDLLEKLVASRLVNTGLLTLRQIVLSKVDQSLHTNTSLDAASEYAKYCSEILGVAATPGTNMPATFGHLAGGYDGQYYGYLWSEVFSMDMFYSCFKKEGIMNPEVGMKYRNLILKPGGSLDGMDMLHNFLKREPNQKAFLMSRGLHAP
Sequence of rNln E475A (P42676 37-704 E498A): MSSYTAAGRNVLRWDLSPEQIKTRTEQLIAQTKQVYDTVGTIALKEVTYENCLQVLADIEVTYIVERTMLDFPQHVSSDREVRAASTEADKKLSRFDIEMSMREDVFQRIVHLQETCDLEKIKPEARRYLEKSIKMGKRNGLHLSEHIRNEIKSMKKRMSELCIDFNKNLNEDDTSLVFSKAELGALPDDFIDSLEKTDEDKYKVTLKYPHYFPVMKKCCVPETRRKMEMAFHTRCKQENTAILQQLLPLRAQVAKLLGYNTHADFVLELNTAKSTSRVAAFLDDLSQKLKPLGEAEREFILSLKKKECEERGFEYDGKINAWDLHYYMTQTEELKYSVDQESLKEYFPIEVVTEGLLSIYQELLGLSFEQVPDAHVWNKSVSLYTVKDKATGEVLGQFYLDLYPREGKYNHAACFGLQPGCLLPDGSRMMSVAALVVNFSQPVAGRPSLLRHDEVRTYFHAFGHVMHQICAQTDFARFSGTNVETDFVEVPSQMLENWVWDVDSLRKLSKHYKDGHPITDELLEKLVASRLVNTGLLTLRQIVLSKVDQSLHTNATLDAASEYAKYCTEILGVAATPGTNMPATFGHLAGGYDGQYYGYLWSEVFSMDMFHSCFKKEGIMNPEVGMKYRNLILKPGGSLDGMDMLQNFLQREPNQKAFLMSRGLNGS

Regarding `CC[C@H](C)[C@H](NC(=O)[C@H](CCCNC(=N)N)NC(=O)[C@H](CCCNC(=N)N)NC(=O)[C@H](CC(C)C)NC(=O)[C@H](Cc1ccccc1)NC(=O)CNC(=O)CNC(=O)[C@@H](N)Cc1ccc(O)cc1)C(=O)N[C@@H](CCCNC(=N)N)C(=O)N1CCC[C@H]1C(=O)N[C@@H](CCCCN)C(=O)N[C@@H](CC(C)C)C(=O)N[C@@H](CCCCN)C(=O)O` [Dyn A (1–13)], in test [1], the Ki was 1.19 µM.
Take `CC[C@H](C)[C@H](NC(=O)[C@H](CCCNC(=N)N)NC(=O)[C@H](CCCNC(=N)N)NC(=O)[C@H](CC(C)C)NC(=O)[C@H](Cc1ccccc1)NC(=O)CNC(=O)CNC(=O)[C@@H](N)Cc1ccc(O)cc1)C(=O)N[C@@H](CCCNC(=N)N)C(=O)N1CCC[C@H]1C(=O)N[C@@H](CCCCN)C(=O)N[C@@H](CC(C)C)C(=O)N[C@@H](CCCCN)C(=O)N[C@@H](Cc1c[nH]c2ccccc12)C(=O)N[C@@H](CC(=O)O)C(=O)N[C@@H](CC(N)=O)C(=O)N[C@@H](CCC(N)=O)C(=O)O` [Dyn A (1–17)]: the Ki in test [2] was approximately 6 µM.
Compound `CC[C@H](C)[C@H](NC(=O)[C@H](CCCNC(=N)N)NC(=O)[C@H](CCCNC(=N)N)NC(=O)[C@H](CC(C)C)NC(=O)[C@H](Cc1ccccc1)NC(=O)CNC(=O)CNC(=O)c1ccc2c(c1)C(=O)OC21c2ccc(O)cc2Oc2cc(O)ccc21)C(=O)N[C@@H](CCCNC(=N)N)C(=O)N1CCC[C@H]1C(=O)N[C@@H](CCCCN)C(=O)N[C@@H](CC(C)C)C(=O)N[C@@H](CCCCN)C(=O)N[C@@H](Cc1c[nH]c2ccccc12)C(=O)N[C@@H](CC(=O)O)C(=O)N[C@@H](CC(N)=O)C(=O)N[C@@H](CCC(N)=O)C(=O)O` [FAM-^2GGFLRRIRPKLKWDNQ^17] displayed a Kd in test [3] of 3.26 µM.
Take `CC[C@H](C)[C@H](NC(=O)[C@H](CCCNC(=N)N)NC(=O)[C@H](CCCNC(=N)N)NC(=O)[C@H](CC(C)C)NC(=O)[C@H](Cc1ccccc1)NC(=O)CNC(=O)CNC(=O)c1ccc2c(c1)C(=O)OC21c2ccc(O)cc2Oc2cc(O)ccc21)C(=O)N[C@@H](CCCNC(=N)N)C(=O)N1CCC[C@H]1C(=O)N[C@@H](CCCCN)C(=O)N[C@@H](CC(C)C)C(=O)N[C@@H](CCCCN)C(=O)O` [FAM-^2GGFLRRIRPKLK^13]: the equilibrium dissociation constant (Kd) in test [3] was 4.69 µM.
On the same count and under the same terms, the result for `CC[C@H](C)[C@H](NC(=O)[C@H](CCCNC(=N)N)NC(=O)[C@H](CCCNC(=N)N)NC(=O)[C@H](CC(C)C)NC(=O)[C@H](Cc1ccccc1)NC(=O)CNC(=O)CNC(=O)c1ccc2c(c1)C(=O)OC21c2ccc(O)cc2Oc2cc(O)ccc21)C(=O)N[C@@H](CCCNC(=N)N)C(=O)N1CCC[C@H]1C(=O)O` [FAM-^2GGFLRRIRP^10] (5FAM-GGFLRRIRP-OH) reads 8.46 µM.
Take YGGFLRRIR [Dyn A (1–9)]: in test [2], the inhibition constant (Ki) is approximately 6 µM.
